Type in all cases: cell-based
In one assay the target is T1, GABA transporter 2 (Mus musculus, UniProt P31651).
T1 sequence (P31651 whole entry): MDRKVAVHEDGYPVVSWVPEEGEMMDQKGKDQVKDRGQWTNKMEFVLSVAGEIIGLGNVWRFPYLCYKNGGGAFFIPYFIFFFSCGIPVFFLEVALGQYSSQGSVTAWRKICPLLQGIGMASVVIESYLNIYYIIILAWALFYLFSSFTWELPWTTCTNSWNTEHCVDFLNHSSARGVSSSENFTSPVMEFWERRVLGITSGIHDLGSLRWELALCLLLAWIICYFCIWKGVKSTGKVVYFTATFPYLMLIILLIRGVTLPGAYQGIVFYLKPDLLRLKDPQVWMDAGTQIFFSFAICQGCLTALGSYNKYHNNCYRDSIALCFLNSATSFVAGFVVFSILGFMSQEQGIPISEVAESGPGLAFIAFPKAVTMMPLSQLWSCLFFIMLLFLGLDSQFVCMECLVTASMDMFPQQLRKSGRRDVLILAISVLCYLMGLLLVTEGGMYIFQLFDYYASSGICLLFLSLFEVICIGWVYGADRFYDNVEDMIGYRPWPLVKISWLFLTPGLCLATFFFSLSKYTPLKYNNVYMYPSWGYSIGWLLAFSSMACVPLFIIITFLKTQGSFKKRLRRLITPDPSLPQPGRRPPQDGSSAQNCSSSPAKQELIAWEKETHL
The assay can be described thus: Inhibition of mouse BGT1 expressed in HEK293 cells assessed as reduction in [3H]GABA uptake after 3 mins by scintillation counting method. Conditions: read-out: IC50. In a few lines:
(§1)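 HEK293 lines stably expressing a single mouse GAT subtype, kept under blasticidin-S (5 µg/mL) selection. Cells were assayed about 24 h after plating with 30 nM [3H]GABA plus varying compound concentrations for 3 min at 37 °C in HBSS buffered with 20 mM HEPES (1 mM CaCl2, 1 mM MgCl2, pH 7.4). Cells were washed ice-cold and radioactivity counted. IC50 came from sigmoidal variable-slope fits.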

Assay [1] has as its target Sodium- and chloride-dependent GABA transporter 1 (Mus musculus, UniProt P31648). The experiment in a line: Inhibition of mouse GAT1 expressed in HEK293 cells assessed as reduction in [3H]GABA uptake after 3 mins by scintillation counting method. In a few lines: as §1
Another assay concerns the target T2, GABA transporter 3 (Mus musculus, UniProt P31649).
T2 sequence (P31649 whole entry): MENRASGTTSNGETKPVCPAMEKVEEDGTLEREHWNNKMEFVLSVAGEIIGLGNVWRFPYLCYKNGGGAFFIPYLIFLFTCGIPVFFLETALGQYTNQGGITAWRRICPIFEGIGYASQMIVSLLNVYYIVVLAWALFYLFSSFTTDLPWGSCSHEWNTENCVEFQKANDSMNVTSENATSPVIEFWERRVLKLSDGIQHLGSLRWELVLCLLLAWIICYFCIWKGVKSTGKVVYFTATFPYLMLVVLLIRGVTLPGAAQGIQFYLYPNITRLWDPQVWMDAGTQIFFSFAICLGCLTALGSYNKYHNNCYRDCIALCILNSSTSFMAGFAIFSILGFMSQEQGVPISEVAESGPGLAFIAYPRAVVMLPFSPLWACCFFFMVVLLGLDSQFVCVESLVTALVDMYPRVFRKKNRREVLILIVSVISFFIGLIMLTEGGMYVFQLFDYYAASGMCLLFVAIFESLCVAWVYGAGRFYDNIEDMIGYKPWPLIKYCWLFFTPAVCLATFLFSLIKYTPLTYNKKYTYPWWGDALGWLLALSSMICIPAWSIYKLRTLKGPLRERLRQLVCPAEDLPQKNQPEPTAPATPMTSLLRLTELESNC
The assay can be described thus: Inhibition of mouse GAT2 expressed in HEK293 cells assessed as reduction in [3H]GABA uptake after 3 mins by scintillation counting method. In a few lines: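 HEK293 cells stably expressing mouse GAT2 were kept under blasticidin-S (5 µg/mL) selection. Ice-cold washes preceded scintillation counting. IC50 came from a variable-slope sigmoidal fit.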

The target of assay [2] is Sodium- and chloride-dependent GABA transporter 1 (Homo sapiens, UniProt P30531). The conditions noted are these: read-out: IC50.

Bounds are passed on as bounds.

Chain of Sodium- and chloride-dependent GABA transporter 1 (Homo sapiens, UniProt P30531) (P30531 whole entry): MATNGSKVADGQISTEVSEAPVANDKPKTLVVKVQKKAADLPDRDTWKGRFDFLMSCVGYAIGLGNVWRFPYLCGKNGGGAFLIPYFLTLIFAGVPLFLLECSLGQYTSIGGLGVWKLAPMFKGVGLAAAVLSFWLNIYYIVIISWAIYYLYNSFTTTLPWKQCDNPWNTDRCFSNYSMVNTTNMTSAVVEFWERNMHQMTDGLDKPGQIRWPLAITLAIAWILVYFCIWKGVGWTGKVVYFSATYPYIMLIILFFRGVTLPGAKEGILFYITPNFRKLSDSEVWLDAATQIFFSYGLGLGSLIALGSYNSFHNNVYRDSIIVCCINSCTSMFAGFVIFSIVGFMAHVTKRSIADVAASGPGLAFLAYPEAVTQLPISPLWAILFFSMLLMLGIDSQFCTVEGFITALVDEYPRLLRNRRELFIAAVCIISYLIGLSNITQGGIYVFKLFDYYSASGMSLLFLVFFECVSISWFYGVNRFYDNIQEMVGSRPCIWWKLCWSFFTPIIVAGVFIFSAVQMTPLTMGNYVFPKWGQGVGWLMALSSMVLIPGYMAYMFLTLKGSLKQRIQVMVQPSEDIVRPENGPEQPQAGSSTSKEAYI

A word on the IC50: it is the concentration that inhibits the measured activity by half. As to `NC(=O)c1cccc(CN2CCC(NC(=O)c3ccc(Cl)nc3Cl)CC2)c1`, the IC50 (on GABA transporter 2; in assay [1]; on GABA transporter 3) was > 300 µM in each case.
As to `Cc1cccc(CN2CCC(NC(=O)c3ccc(Cl)cc3Cl)CC2)c1`, the IC50 (at GABA transporter 2; in assay [1]; at GABA transporter 3) was > 300 µM throughout.
In the case of `O=C(NC1CCN(Cc2cc(Cl)cc(Cl)c2)CC1)c1ccc(Cl)cc1Cl`, the IC50 (on GABA transporter 2; in assay [1]; on GABA transporter 3) was > 300 µM each time.
As for `O=C(NC1CCN(Cc2ccccc2)CC1)c1ccnc(Cl)c1`, the IC50 is 300 µM at GABA transporter 2, > 1000 µM in assay [1] and > 1000 µM at GABA transporter 3.
In the case of `O=C(NC1CCN(Cc2cccc(O)c2)CC1)c1ccc(Cl)nc1Cl`, the IC50 (at GABA transporter 2; in assay [1]; at GABA transporter 3) was > 300 µM in each case.
In the case of `Clc1ccc(CNC2CCN(Cc3ccccc3)CC2)c(Cl)c1`, the IC50 on GABA transporter 2 was 112 µM; at GABA transporter 3 it was > 400 µM; in assay [2] it was > 400 µM.
Take `COc1cccc(CN2CCC(NC(=O)c3ccc(Cl)nc3)CC2)c1`: the IC50 at GABA transporter 2 was 115 µM; in assay [1], > 1000 µM; at GABA transporter 3 it was 540 µM.
Regarding `O=C(NC1CCN(Cc2ccccc2)CC1)c1ccncc1`, the figures for the concentration for half-maximal inhibition (IC50) (on GABA transporter 2; in assay [1]; at GABA transporter 3) were 1150 µM, > 1000 µM and > 1000 µM, respectively.
For `O=C(NC1CCN(Cc2ccccc2)CC1)c1cnccc1Cl`, the results for the 50% inhibitory concentration (IC50) (on GABA transporter 2; in assay [1]; on GABA transporter 3) were 39 µM, > 1000 µM and 150 µM, respectively.
Consider `O=C(NC1CCN(Cc2ccccc2)CC1)c1ccccc1Cl`, for which the IC50 at GABA transporter 2 was 151 µM; in assay [1], > 400 µM; on GABA transporter 3 it was > 400 µM.
Turning to `O=C(NC1CCN(Cc2ccccc2)CC1)c1cccnc1`, the IC50 (at GABA transporter 2; in assay [1]; at GABA transporter 3) was > 1000 µM each time.
Regarding `O=C(NC1CCN(Cc2ccc(OC(F)(F)F)cc2)CC1)c1ccc(Cl)cc1Cl`, the IC50 (on GABA transporter 2; in assay [1]; at GABA transporter 3) was > 1000 µM each time.
On to `O=C(NC1CCN(Cc2ccc(-c3ccccc3)cc2)CC1)c1ccc(Cl)nc1Cl`, for which the IC50 (at GABA transporter 2; in assay [1]; at GABA transporter 3) was > 300 µM in each case.
As for `O=C(NC1CCN(Cc2ccc3c(c2)OCO3)CC1)c1ccc(Cl)nc1Cl`, the IC50 at GABA transporter 2 is 60 µM; in assay [1], > 300 µM; on GABA transporter 3, > 300 µM.
With `COc1cccc(CN2CCC(NC(=O)c3cccs3)CC2)c1`, the IC50 on GABA transporter 2 was 390 µM; in assay [1], > 400 µM; at GABA transporter 3, > 400 µM.
`COc1cccc(CN2CCC(NC(=O)c3ccncc3)CC2)c1`: the IC50 (on GABA transporter 2; in assay [1]; at GABA transporter 3) was > 1000 µM each time.
Regarding `O=C(NC1CCN(Cc2cccc([N+](=O)[O-])c2)CC1)c1ccc(Cl)nc1Cl`, the IC50 (on GABA transporter 2; in assay [1]; at GABA transporter 3) was > 300 µM in each case.
In the case of `O=C(NC1CCN(Cc2ccccc2)CC1)c1ccc(Cl)cc1`, the IC50 was 77 µM on GABA transporter 2, > 1000 µM in assay [1] and 590 µM on GABA transporter 3.
`O=C(NC1CCN(Cc2ccccc2)CC1)c1cccnc1Cl`: the IC50 on GABA transporter 2 was 1650 µM; in assay [1], > 1000 µM; on GABA transporter 3, > 1000 µM.
For `O=C(NC1CCN(Cc2ccccc2)CC1)c1cccs1`, the half-maximal inhibitory concentration (IC50) at GABA transporter 2 was 179 µM; in assay [1] it was > 400 µM; on GABA transporter 3, > 400 µM.
Turning to `O=C(NC1CCN(Cc2cccs2)CC1)c1ccc(Cl)nc1Cl`, the IC50 (at GABA transporter 2; in assay [1]; on GABA transporter 3) was > 300 µM throughout.
With `COc1cccc(CN2CCC(NC(=O)c3ccc(Cl)cc3Cl)CC2)c1`, the values for the IC50 (at GABA transporter 2; in assay [1]; at GABA transporter 3) were 26 µM, > 200 µM and > 200 µM, respectively.
As for `COc1cccc(CN2CCC(NC(=O)c3cccnc3Cl)CC2)c1`, the IC50 was 1670 µM at GABA transporter 2, > 1000 µM in assay [1] and > 1000 µM at GABA transporter 3.
In the case of `COc1cccc(CN2CCC(NC(=O)c3cccnc3)CC2)c1`, the IC50 (on GABA transporter 2; in assay [1]; on GABA transporter 3) was > 1000 µM throughout.
Turning to `O=C(O)c1cccc(CN2CCC(NC(=O)c3ccc(Cl)nc3Cl)CC2)c1`, the IC50 (on GABA transporter 2; in assay [1]; at GABA transporter 3) was > 300 µM each time.
With `COC(=O)c1cccc(CN2CCC(NC(=O)c3ccc(Cl)nc3Cl)CC2)c1`, the half-maximal inhibitory concentration (IC50) (at GABA transporter 2; in assay [1]; at GABA transporter 3) was > 300 µM each time.
In the case of `O=C(NC1CCN(Cc2cccc(Cl)c2)CC1)c1ccc(Cl)cc1Cl`, the half-inhibitory concentration (IC50) (at GABA transporter 2; in assay [1]; on GABA transporter 3) was > 300 µM each time.
With `O=C(NC1CCN(Cc2c[nH]c3ccccc23)CC1)c1ccc(Cl)nc1Cl`, the half-inhibitory concentration (IC50) is 58 µM on GABA transporter 2, > 300 µM in assay [1] and > 300 µM at GABA transporter 3.
In the case of `Cc1cc(C)cc(CN2CCC(NC(=O)c3ccc(Cl)cc3Cl)CC2)c1`, the half-maximal inhibitory concentration (IC50) (at GABA transporter 2; in assay [1]; at GABA transporter 3) was > 300 µM in each case.
For `O=C(NC1CCN(Cc2cccc(OCCO)c2)CC1)c1ccc(Cl)nc1Cl`, the IC50 (at GABA transporter 2; in assay [1]; on GABA transporter 3) was > 300 µM in each case.
On to `COc1cc(CN2CCC(NC(=O)c3ccc(Cl)cc3Cl)CC2)cc(OC)c1`, for which the IC50 at GABA transporter 2 was 30 µM; in assay [1], > 1000 µM; on GABA transporter 3, 1200 µM.
Consider `O=C(OC1CCN(Cc2ccccc2)CC1)c1ccccc1`, for which the IC50 is 106 µM on GABA transporter 2, 349 µM on GABA transporter 3 and > 1000 µM in assay [2].
With `O=C(NC1CCN(Cc2cccc(F)c2)CC1)c1ccc(Cl)cc1Cl`, the figures for the IC50 (on GABA transporter 2; in assay [1]; at GABA transporter 3) were 34 µM, > 1000 µM and > 1000 µM, respectively.
With `O=C(NC1CCN(Cc2cccc(OC(F)(F)F)c2)CC1)c1ccc(Cl)cc1Cl`, the figures for the IC50 (at GABA transporter 2; in assay [1]; at GABA transporter 3) were 160 µM, > 1000 µM and > 1000 µM, respectively.
On to `O=C(OC1CCN(Cc2ccccc2)CC1)c1ccc(Cl)cc1Cl`, for which the IC50 (on GABA transporter 2; at GABA transporter 3; in assay [2]) was > 1000 µM throughout.

(Values after ChEMBL document CHEMBL4028872, “Structure-Activity Relationship, Pharmacological Characterization, and Molecular Modeling of Noncompetitive Inhibitors of the Betaine/γ-Aminobutyric Acid Transporter 1 (BGT1)” (J Med Chem, 2017).)
